The text below walks through data of paper PMC3764597 (Carbohydrate research, 2013).

Data set [1] is described as follows: MTS cytotoxicity assay in HaCaT cells. In kind it is cell-based, human. As to conditions: human, HaCaT cells (spontaneously immortalized keratinocytes). Put shortly: (§1)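 Cells kept in DMEM with 10% heat-inactivated newborn calf serum plus penicillin/streptomycin/amphotericin B at 37 °C, 5% CO₂. Seeded 5,000 per well. Compound in DMSO added at 1–1000 μM for 18 h, then MTS for 2 h. A490 read with A650 reference, medium+MTS background subtracted. Viability given as % of DMSO-treated cells, triplicates. CC₅₀ by linear regression of the two points bracketing 50%.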
For orientation: Tetrazolium dyes change colour on reduction, which living cells bring about.

Data set [2] in a line: MTS cytotoxicity assay in Hs27 cells. In kind it is cell-based, human. As to conditions: human, Hs27 cells (foreskin fibroblasts). The essentials: as §1
Data set [3] is described as follows: MTS cytotoxicity assay in Jurkat cells. It is filed as cell-based, human. As to conditions: human, Jurkat cells (acute leukemia T lymphocytes). Put shortly:
(§2)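 Jurkat cells kept in RPMI with 10% heat-inactivated FBS plus antibiotics at 37 °C, 5% CO₂. Seeded 25,000 per well. Compound in DMSO at 1–1000 μM for 16 h, then MTS for 4 h. A490 read with A650 reference, background-corrected. Viability normalized to DMSO controls, triplicates. CC₅₀ from regression line through the two viabilities nearest 50%.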

Data set [4] has as its system HaCaT, Hs27 and Jurkat cells. Kind of data set: MTS cytotoxicity assay, statements summarised over the cell lines. As to conditions: for toxicity (MTS assay), in words: all three cell lines (HaCaT, Hs27, Jurkat), concentrations 1 to 1000 μM. It is filed as cell-based.
A short description of data set [5]: Differential scanning calorimetry. In kind it is physicochemical. As to conditions: DSC; for Transition temperature: 25 to 200 °C, 2.5 °C/min; for Enthalpy: phase transition, from integration of the thermograms. The essentials:
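Dry surfactant (1.0–1.5 mg) sealed in hermetic aluminum pans against an empty sealed-pan reference. Instrument calibrated with indium for temperature and enthalpy. Scanned 25–200 °C at 2.5 °C/min. Transition enthalpies obtained by integrating the thermograms.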
In general terms: Differential scanning calorimetry records heat flow against a reference as temperature is scanned.

Data set [6] relates to Spontaneously immortalized human keratinocytes (HaCaT). As to conditions: HaCaT cells, value of the previous study; cited from earlier work.
The test system of data set [7] is human Hs27 fibroblasts. As to conditions: Hs27 cells, value of the previous study; cited from earlier work.
Data set [8] relates to Jurkat human T-cell lymphoblastic leukemia cells. As to conditions: value of the previous study; cited from earlier work.
The conditions of data set [9]: cited from earlier work; for collapse pressure: room temperature; for "lift-off" temperature: linear alkanoic acids.
Data set [10] in a line: Langmuir monolayer compression isotherms at the air-water interface. In kind it is physicochemical. As to conditions: for formation of stable monolayers at the air-water interface: 14 °C, 150 mM NaCl / 1.5 mM CaCl2 subphase; for "lift-off" temperature: πtrans versus temperature extrapolated to zero surface pressure. The essentials: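 Subphase was 150 mM NaCl plus 1.5 mM CaCl₂ in purified water (pH 7.0), held at set temperatures by circulating bath, with impurities vacuumed off. Spread 50 μL of 1.662 mM surfactant in dichloromethane:methanol 9:1, let solvent evaporate, then compressed symmetrically at 10 mm/min (7.5 cm²/min). Wilhelmy platinum plate. Limiting area by extrapolating linear condensed region to zero pressure. Three independent runs.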

In data set [11] the test system is Spontaneously immortalized human keratinocytes (HaCaT). Description: MTS cytotoxicity assay in HaCaT cells. In kind it is cell-based. As to conditions: HaCaT cells, 18 h treatment then 2 h MTS, 1 to 1000 μM. Put shortly: as §1
Data set [12] deals with human Hs27 fibroblasts. Description: MTS cytotoxicity assay in Hs27 cells. It is filed as cell-based. As to conditions: Hs27 cells, 18 h treatment then 2 h MTS, 1 to 1000 μM. The essentials:
as §1

The test system of data set [13] is Jurkat human T-cell lymphoblastic leukemia cells. Kind of data set: MTS cytotoxicity assay in Jurkat cells. As to conditions: Jurkat cells, 16 h treatment then 4 h MTS, 1 to 1000 μM. It is filed as cell-based. Put shortly: as §2
In the next data set the test system is Jurkat cells. Description: Apoptosis/necrosis assay, annexin V-FITC staining and flow cytometry. As to conditions: 20 h incubation, compounds added at their CC50. In kind it is cell-based. (In general: In flow cytometry, cells or beads pass a laser one at a time.)
Setting [14] is: insoluble monolayers at the air-water interface.

Several values for one entry are separate records, joined by “and”; a condition that tells them apart may be missing. Equal values may be shown once. Entries after “also recorded” stand apart in the source; their conditions may differ. Read-outs that look alike come from different tables or passages of the source.

The CC50 is the concentration at which the toxic effect on the cells reaches its halfway point. For the compound `CCCCCCn1cc(CO[C@@H]2OC[C@@H](O)[C@H](O)[C@H]2O)nn1` [Compound 5a, (1-Hexyl-1H-1,2,3-triazol-4-yl)methyl β-D-xylopyranoside], the CC50 at 18 h in data set [1] and in [2] was more than 1000 µM each time. This compound showed a CC50 at 16 h in [3] of more than 1000 µM. Further, in [4], the “toxicity (MTS assay), in words” value was “not toxic”. The compound also gave a Transition temperature in data set [5] of 120.1 ± 0.8 °C. In data set [5], the Enthalpy stood at 6.45 ± 0.96 kcal/mol.

Consider `CCCCCCCCCCn1cc(CO[C@@H]2OC[C@@H](O)[C@H](O)[C@H]2O)nn1` [Compound 5c, (1-Decyl-1H-1,2,3-triazol-4-yl)methyl β-D-xylopyranoside], for which the CC50 at 18 h came out at 120 ± 30 µM in data set [1] and 180 ± 50 µM in data set [2]. In addition, the CC50 at 16 h in data set [3] came out at 77 ± 9 µM. Further, the “fold more toxic than 5b” value in data set [4] (in both Jurkat and HaCaT cells, from CC50 values) is recorded as “approximately 8 fold”. The compound further yielded a Transition temperature in data set [5] of 133.6 ± 0.1 °C. The same compound had an Enthalpy in data set [5] of 9.32 ± 0.48 kcal/mol.

Take `CCCCCCCCO[C@@H]1OC[C@@H](O)[C@H](O)[C@H]1O` [β-OXP, β-octyl xylopyranoside]: the CC50 is 850 ± 30 µM in [6], 760 ± 50 µM with human Hs27 fibroblasts [7] and 460 ± 13 µM in data set [8].

For the compound `CCCCCCCCCCCCn1cc(CO[C@@H]2OC[C@@H](O)[C@H](O)[C@H]2O)nn1` [Compound 5d, (1-Dodecyl-1H-1,2,3-triazol-4-yl)methyl β-D-xylopyranoside], the cytotoxic concentration (CC50) at 18 h in data set [1] and in data set [2] was more than 1000 µM in each case. In addition, the cytotoxic concentration (CC50) at 16 h in data set [3] came to 26 ± 3 µM. The compound further came in with a Transition temperature in [5] of 130.1 ± 0.2 °C. This compound registered an Enthalpy in [5] of 8.13 ± 0.48 kcal/mol.

Turning to n-nonyl glucosamine, the limiting molecular area in data set [9] (25 °C) is 46 Å^2/molecule.

As for 6-O-stearoyl glucopyranoside, the limiting molecular area in [9] (setting [14]) was 44 Å^2. Besides, in [9], the collapse pressure is 43 mN/m.

Turning to `CCCCCCCCCCCCCC(=O)O` [tetradecanoic acid], the “"lift-off" temperature” value in data set [9] is “approximately 7 °C”.

6-O-stearoyl galactopyranoside: in data set [9] (setting [14]), the limiting molecular area was 32 Å^2. For the same compound, in [9], the collapse pressure was 66 mN/m.

As to `O[C@@H]1[C@@H](O)[C@H](OCc2cn(CCC(F)(F)C(F)(F)C(F)(F)C(F)(F)C(F)(F)C(F)(F)F)nn2)OC[C@H]1O` [Compound 5g, (1-(3,3,4,4,5,5,6,6,7,7,8,8,8-Tridecafluorooctyl)-1H-1,2,3-triazol-4-yl)methyl β-D-xylopyranoside], the CC50 at 18 h in [1] is more than 1000 µM. Moreover, the CC50 at 18 h in data set [2] was more than 1000 µM. Also, the CC50 at 16 h in data set [3] was more than 1000 µM. The “toxicity (MTS assay), in words” value in [4] is reported as “not toxic; also recorded: no measurable inhibition of cell viability”. Further, in data set [5], the Transition temperature is 158 °C and 158.8 ± 0.2 °C; the Enthalpy came out at 10.8 ± 0.24 kcal/mol.

For `CCCCCCCCCCCCCCn1cc(CO[C@@H]2OC[C@@H](O)[C@H](O)[C@H]2O)nn1` [Compound 5e, (1-Tetradecyl-1H-1,2,3-triazol-4-yl)methyl β-D-xylopyranoside], the CC50 at 18 h in [1] and in [2] was more than 1000 µM throughout. Moreover, in data set [3], the CC50 at 16 h was more than 1000 µM. Moreover, the “toxicity (MTS assay), in words” value in data set [4] is given as “not toxic”. The Transition temperature in [5] was 134.7 ± 0.4 °C. The compound further gave an Enthalpy in [5] of 9.8 ± 0.24 kcal/mol. The “formation of stable monolayers at the air-water interface” value in [10] was “formed stable monolayers”. Besides, the “Atrans: mean molecular area at phase transition” value is 68 Å^2/molecule and 68.5 ± 0.9 Å^2/molecule in [10] (subphase 14 °C); 53.6 ± 0.9 Å^2/molecule in data set [10] (subphase 17 °C); 47.5 ± 0.2 Å^2/molecule in [10] (subphase 22 °C); 42.1 ± 0.7 Å^2/molecule in [10] (subphase 26 °C); 38 Å^2/molecule and 38.0 ± 1.2 Å^2/molecule in data set [10] (subphase 30 °C). In addition, the “π max: maximum surface pressure (collapse pressure)” value in [10] (subphase 14 °C) came to 64.1 ± 0.5 mN/m; in data set [10] (subphase 17 °C), 62.4 ± 1.4 mN/m; in data set [10] (subphase 22 °C), 59.4 ± 0.6 mN/m; in data set [10] (subphase 26 °C), 53.0 ± 2.0 mN/m; in [10] (subphase 30 °C) it was 47.0 ± 3.0 mN/m. For the same compound, the “π trans: surface pressure at phase transition” value in data set [10] (subphase 14 °C) was 5.6 mN/m and 5.6 ± 0.2 mN/m; in data set [10] (subphase 17 °C), 11.3 ± 0.2 mN/m; in data set [10] (subphase 22 °C), 15.0 ± 0.1 mN/m; in [10] (subphase 26 °C), 20.9 ± 0.2 mN/m; in data set [10] (subphase 30 °C), 26 mN/m and 27.0 ± 0.5 mN/m. Also, the “"lift-off" temperature” value in [10] is 9.2 °C.

In the case of `CCCCCCCCCCCCCCCCn1cc(CO[C@@H]2OC[C@@H](O)[C@H](O)[C@H]2O)nn1` [Compound 5f, (1-Hexadecyl-1H-1,2,3-triazol-4-yl)methyl β-D-xylopyranoside], the CC50 at 18 h in data set [1] and in data set [2] was more than 1000 µM throughout. The same compound gave a CC50 at 16 h in data set [3] of more than 1000 µM. In data set [4], the “toxicity (MTS assay), in words” value was “not toxic”. Further, in data set [5], the Transition temperature was found to be 134.9 ± 0.1 °C. Besides, the Enthalpy in [5] was 10.5 ± 0.48 kcal/mol. The “formation of stable monolayers at the air-water interface” value in data set [10] is reported as “formed stable monolayers”. The “Atrans: mean molecular area at phase transition” value in data set [10] (subphase 22 °C) is 84.0 ± 2.0 Å^2/molecule; in [10] (subphase 26 °C), 70.0 ± 2.0 Å^2/molecule; in data set [10] (subphase 30 °C), 65.0 ± 2.0 Å^2/molecule; in [10] (subphase 33 °C), 61.0 ± 2.0 Å^2/molecule; in [10] (subphase 37 °C), 51 Å^2/molecule and 51.2 ± 0.9 Å^2/molecule. Also, the “π max: maximum surface pressure (collapse pressure)” value in data set [10] (subphase 22 °C) is recorded as 64.0 ± 3.0 mN/m; in data set [10] (subphase 26 °C) it was 58.6 ± 0.8 mN/m; in data set [10] (subphase 30 °C), 53.6 ± 1.0 mN/m; in [10] (subphase 33 °C), 51.6 ± 0.4 mN/m; in data set [10] (subphase 37 °C), 48.0 ± 2.0 mN/m. Further, the “π trans: surface pressure at phase transition” value in data set [10] (subphase 22 °C) is 1.6 ± 0.2 mN/m; in data set [10] (subphase 26 °C) it was 6.8 ± 0.1 mN/m; in data set [10] (subphase 30 °C), 9.9 ± 0.1 mN/m; in data set [10] (subphase 33 °C), 11.6 ± 0.3 mN/m; in data set [10] (subphase 37 °C), 18 mN/m and 18.4 ± 0.4 mN/m. Also, the “"lift-off" temperature” value in data set [10] is 20.2 °C.

For `CCCCCCCCCCCCCCCC(=O)O` [hexadecanoic acid], the “"lift-off" temperature” value in data set [9] is approximately 26 °C.

On to `CCCCCCCCS[C@@H]1O[C@H](CO)[C@@H](O)[C@H](O)[C@H]1O` [β-OTG, β-octyl thioglucopyranoside, reference compound], for which the values for the 50% cytotoxic concentration (CC50) (in [11]; in the data set on human Hs27 fibroblasts [12]; in data set [13]) were 490 ± 60 µM, 380 ± 30 µM and 310 ± 40 µM, respectively.

`CCCCCCCCn1cc(CO[C@@H]2OC[C@@H](O)[C@H](O)[C@H]2O)nn1` [Compound 5b, (1-Octyl-1H-1,2,3-triazol-4-yl)methyl β-D-xylopyranoside] came in with a cytotoxic concentration (CC50) at 18 h in data set [1] of 890 ± 50 µM. This compound yielded a CC50 at 18 h in [2] of 694 ± 3 µM. In data set [3], this compound gave a CC50 at 16 h of 580 ± 60 µM. Moreover, the “mode of cell death (viable, apoptotic, necrotic cells)” value in the data set with Jurkat cells was “comparable with the positive controls for apoptosis”. Further, in data set [5], the Transition temperature was 126.9 ± 0.8 °C and the Enthalpy is 7.41 ± 1.2 kcal/mol.

On to n-octyl glucosamine, for which, in data set [9] (25 °C), the limiting molecular area was 48 Å^2/molecule.
